Legend:
[1] = system: Rattus norvegicus; assay: In vivo inhibitory activity against bone resorption of calcium response determined in thyroidparathyroidectomized rat model at 2.53 mg/kg/hr after 6 hr; type: functional
In short: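 Thyroparathyroidectomized rats received compound by continuous i.v. infusion at 2.53 mg/kg/hr. Inhibition of the calcemic response was read after 6 hr.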

[2] = target: Integrin alpha-V/beta-5 (Homo sapiens, UniProt P06756+P18084); assay: Binding affinity for integrin alpha V beta 5 receptor; type: protein-complex assay
Sequence of Integrin alpha-V/beta-5 (P06756 31-889 limits assumed): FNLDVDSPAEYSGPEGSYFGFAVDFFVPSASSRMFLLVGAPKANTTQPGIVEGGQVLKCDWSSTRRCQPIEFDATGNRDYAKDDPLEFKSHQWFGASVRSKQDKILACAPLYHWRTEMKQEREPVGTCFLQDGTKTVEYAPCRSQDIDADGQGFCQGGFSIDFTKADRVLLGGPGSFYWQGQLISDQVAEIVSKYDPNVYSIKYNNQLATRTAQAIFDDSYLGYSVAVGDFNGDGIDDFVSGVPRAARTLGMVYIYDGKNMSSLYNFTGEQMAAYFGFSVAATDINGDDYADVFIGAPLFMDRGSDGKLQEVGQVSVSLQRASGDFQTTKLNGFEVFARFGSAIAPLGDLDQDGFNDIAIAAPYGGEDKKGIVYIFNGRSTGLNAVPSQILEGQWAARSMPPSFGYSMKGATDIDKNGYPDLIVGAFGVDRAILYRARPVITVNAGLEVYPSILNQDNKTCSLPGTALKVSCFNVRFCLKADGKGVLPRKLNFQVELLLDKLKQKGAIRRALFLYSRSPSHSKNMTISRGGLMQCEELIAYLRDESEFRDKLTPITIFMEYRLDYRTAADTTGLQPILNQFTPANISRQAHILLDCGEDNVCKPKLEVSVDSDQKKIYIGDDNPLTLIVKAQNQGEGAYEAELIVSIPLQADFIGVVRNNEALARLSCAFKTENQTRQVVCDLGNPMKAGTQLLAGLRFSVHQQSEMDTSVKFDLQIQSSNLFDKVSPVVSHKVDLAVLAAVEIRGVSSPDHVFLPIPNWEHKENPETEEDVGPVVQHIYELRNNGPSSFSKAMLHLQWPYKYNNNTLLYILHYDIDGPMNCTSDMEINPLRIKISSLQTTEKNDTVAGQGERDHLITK
Sequence of Integrin alpha-V/beta-5 (P06756 891-1048 limits assumed): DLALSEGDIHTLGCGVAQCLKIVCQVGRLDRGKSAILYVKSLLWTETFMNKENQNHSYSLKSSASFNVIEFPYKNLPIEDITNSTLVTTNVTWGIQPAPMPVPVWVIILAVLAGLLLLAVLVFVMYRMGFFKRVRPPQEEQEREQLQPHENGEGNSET
Sequence of Integrin alpha-V/beta-5 (P18084 24-799 limits assumed): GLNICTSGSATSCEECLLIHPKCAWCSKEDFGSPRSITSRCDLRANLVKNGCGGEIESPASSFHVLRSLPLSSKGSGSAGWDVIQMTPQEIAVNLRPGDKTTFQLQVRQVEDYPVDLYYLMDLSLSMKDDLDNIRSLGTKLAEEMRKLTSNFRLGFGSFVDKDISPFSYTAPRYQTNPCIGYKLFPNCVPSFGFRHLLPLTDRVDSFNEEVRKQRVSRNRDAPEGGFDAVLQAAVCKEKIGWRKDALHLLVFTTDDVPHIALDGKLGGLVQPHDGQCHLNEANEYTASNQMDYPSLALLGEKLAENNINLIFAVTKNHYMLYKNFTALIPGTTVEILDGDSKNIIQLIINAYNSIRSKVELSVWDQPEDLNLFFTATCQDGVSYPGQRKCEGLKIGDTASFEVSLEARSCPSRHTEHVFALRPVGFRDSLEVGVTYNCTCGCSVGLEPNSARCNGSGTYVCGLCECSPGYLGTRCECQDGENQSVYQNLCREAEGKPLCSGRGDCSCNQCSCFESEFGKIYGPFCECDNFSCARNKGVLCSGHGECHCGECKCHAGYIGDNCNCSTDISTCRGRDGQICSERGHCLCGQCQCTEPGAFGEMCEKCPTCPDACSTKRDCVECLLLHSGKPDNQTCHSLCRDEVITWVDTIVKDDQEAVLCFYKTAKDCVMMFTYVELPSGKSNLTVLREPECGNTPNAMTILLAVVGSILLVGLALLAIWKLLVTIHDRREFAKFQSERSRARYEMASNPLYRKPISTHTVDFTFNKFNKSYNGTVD

[3] = Half-life was determined; type: ADME, organism-based; conditions: rat, in vivo
In short: (§1)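 Rat pharmacokinetics from plasma concentration–time data in two to three separate animals, by non-compartmental analysis. Oral bioavailability was taken from dose-normalized i.v. and p.o. AUC values.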

[4] = Oral bioavailability in rat; type: ADME, organism-based; conditions: in vivo; in short: as §1
[5] = organism: Homo sapiens; assay: In vitro inhibitory activity against human platelet aggregation; type: functional
In short: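 Inhibition of ADP-induced aggregation in human platelet-rich plasma.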

[6] = target: T1, Integrin alpha-V/beta-3 (Homo sapiens, UniProt P05106+P06756); assay: Inhibition of HEK 293 cell adhesion to vitronectin by alpha V beta 3; type: cell-based, HEK293
T1 sequence (P05106 27-788 limits assumed): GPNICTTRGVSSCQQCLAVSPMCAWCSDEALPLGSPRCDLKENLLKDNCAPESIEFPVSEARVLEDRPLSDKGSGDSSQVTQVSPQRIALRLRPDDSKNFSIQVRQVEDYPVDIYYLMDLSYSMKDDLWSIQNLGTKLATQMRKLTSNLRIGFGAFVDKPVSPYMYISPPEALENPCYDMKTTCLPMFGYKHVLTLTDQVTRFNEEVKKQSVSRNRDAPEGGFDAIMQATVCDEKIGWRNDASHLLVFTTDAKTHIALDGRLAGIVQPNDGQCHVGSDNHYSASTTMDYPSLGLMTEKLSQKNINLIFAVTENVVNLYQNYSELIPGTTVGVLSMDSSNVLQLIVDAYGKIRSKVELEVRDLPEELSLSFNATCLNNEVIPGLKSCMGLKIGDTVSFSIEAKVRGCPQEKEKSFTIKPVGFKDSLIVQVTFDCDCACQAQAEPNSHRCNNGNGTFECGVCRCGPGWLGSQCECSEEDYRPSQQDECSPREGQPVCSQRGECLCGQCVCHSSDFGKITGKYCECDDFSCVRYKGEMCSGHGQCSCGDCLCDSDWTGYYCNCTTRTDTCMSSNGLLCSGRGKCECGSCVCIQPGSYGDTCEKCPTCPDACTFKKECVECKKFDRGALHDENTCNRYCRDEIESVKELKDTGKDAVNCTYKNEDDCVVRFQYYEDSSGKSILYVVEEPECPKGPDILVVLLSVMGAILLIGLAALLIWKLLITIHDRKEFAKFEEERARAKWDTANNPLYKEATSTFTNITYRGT
T1 sequence (P06756 31-889 limits assumed): as the sequence (P06756 31-889 limits assumed) above
T1 sequence (P06756 891-1048 limits assumed): as the sequence (P06756 891-1048 limits assumed) above
In short: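 Cell-based αvβ3 affinity. HEK 293 cells transfected with human αvβ3 were tested for inhibition of adhesion of purified human vitronectin. IC50 is the mean of two experiments run in triplicate with an internal standard.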

[7] = Plasma clearance of the compound; type: ADME, organism-based; conditions: rat; in short: as §1
[8] = target: Integrin alpha-IIb/beta-3 (Homo sapiens, UniProt P05106+P08514); assay: Binding affinity for alpha IIb beta3 integrin; type: protein-complex assay
Sequence of Integrin alpha-IIb/beta-3 (P05106 27-788 limits assumed): as the sequence (P05106 27-788 limits assumed) above
Sequence of Integrin alpha-IIb/beta-3 (P08514 32-887 limits assumed): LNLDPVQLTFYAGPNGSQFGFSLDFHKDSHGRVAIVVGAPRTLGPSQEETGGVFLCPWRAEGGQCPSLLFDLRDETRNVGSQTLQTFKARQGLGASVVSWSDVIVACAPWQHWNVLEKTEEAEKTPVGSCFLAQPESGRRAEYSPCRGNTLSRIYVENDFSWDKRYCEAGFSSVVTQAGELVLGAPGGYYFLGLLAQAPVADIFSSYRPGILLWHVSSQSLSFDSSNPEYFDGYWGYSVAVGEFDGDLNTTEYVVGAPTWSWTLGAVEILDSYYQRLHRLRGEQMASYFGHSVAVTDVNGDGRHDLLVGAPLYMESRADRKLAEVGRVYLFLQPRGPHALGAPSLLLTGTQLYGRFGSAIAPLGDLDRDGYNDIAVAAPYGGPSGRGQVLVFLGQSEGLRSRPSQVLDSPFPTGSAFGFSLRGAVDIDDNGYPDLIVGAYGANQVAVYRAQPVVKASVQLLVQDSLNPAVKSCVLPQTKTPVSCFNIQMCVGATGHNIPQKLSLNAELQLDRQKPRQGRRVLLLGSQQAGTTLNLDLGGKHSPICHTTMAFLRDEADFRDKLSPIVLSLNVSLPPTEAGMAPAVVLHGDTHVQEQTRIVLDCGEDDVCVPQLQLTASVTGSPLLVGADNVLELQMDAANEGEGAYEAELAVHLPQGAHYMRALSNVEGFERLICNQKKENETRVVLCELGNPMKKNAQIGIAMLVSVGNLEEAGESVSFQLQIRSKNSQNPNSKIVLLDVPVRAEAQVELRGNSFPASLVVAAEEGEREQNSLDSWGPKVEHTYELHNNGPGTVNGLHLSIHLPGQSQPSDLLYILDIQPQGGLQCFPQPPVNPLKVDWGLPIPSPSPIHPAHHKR
Sequence of Integrin alpha-IIb/beta-3 (P08514 891-1039 limits assumed): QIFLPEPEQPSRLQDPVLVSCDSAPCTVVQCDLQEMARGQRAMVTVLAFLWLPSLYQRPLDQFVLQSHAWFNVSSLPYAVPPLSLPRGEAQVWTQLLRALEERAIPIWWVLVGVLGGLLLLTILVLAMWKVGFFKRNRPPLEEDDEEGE
In short: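 Competitive binding to human αIIbβ3, with 3H-SK&F 107260 as the displaced ligand. Ki is the mean of two to three separate experiments.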

[9] = target: T1, Integrin alpha-V/beta-3; assay: Binding affinity for non-peptide Vitronectin receptor (alpha V beta 3); type: protein-complex assay
In short: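 Competitive binding to human αvβ3, with 3H-SK&F 107260 as the displaced radioligand. Ki is the mean of two to three separate experiments.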

[10] = target: Integrin alpha-5/beta-1 (Homo sapiens); assay: Binding affinity for alpha 5 beta 1 receptor
[11] = organism: Homo sapiens; assay: In vitro inhibitory activity determined by human osteoclast resorption assay; type: functional

| SMILES | inhibition in vivo at 2.53 mg/kg/hr [1] [%] | Ki [2] [nM] | half-life [3] [h] | bioavailability [4] [%] | IC50 [5] [nM] | IC50 [6] [nM] | clearance [7] [mL/min/kg] | Ki [8] [nM] | Ki [9] [nM] | Ki [10] [nM] | IC50 [11] [nM] |
| --- | --- | --- | --- | --- | --- | --- | --- | --- | --- | --- | --- |
| O=C(O)C[C@@H]1Cc2ccc(OCCCNc3ccccn3)cc2Cc2ccccc21 | 85 | 1.3 | 3.02 | 100 | > 200000 | 60 | 3 | 9000 | 4 | 18000 | 48 |
| CN(Cc1nc2ccccc2[nH]1)C(=O)c1ccc2c(c1)Cc1ccccc1C(CC(=O)O)C2 (stereo not given) | – | – | – | – | – | 1800 | – | > 50000 | 23 | – | – |
| O=C(O)CC1Cc2ccc(OCCCNc3ccccn3)cc2Cc2ccccc21 (stereo not given) | – | – | – | – | – | 65 | – | 30000 | 8 | – | – |
| CN(Cc1nc2ccccc2[nH]1)C(=O)c1ccc2c(c1)CN(C)C(=O)[C@H](CC(=O)O)N2 | – | – | 0.15 | 3 | – | – | – | – | – | – | – |
| O=C(O)C[C@H]1Cc2ccc(OCCCNc3ccccn3)cc2Cc2ccccc21 | – | – | – | – | – | – | – | – | 550 | – | – |
